# Rows were chosen to be rich in hits. Some 4.2% of all compounds tested hit in one or more screens of this group.
# OX1R antag-1: antagonists of human orexin 1 receptor (OX1R) | inhibition, % at 6.6 µM | OX1R-expressing cells, FRET antagonist read-out | 330,000 tested, 1.8% active; in the data active = inhibition mostly above about 38%, no sharp cut-off; inactive = mostly below about 40%;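 also: 0% = agonist challenge alone and 100% = reference antagonist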
# OX1R antag-2: OX1R (HCRTR1) antagonists, primary screen, fluorescence, CHO/OX1R cells, Fluo-8 calcium, orexin A. AID 434989, 2010. inhibition, % at 5 µM. Fluo-8 calcium fluorescence. 330,000 tested, 0.43% active. Orexin/Hypocretin receptor type 1 (Homo sapiens), O43613;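 active = inhibition above its plate's threshold, mean inhibition of all tested compounds on the plate plus 3 SD, cut at about 37% in these data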;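 also: 0% = orexin A challenge wells and 100% = SB-334867-A antagonist wells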
# CHO parental Ca: ATP-evoked calcium signal inhibitors, parental CHO, primary screen, counter-screen for OX1R antagonist project, cell-based, fluorescence, Fluo-8 calcium dye. AID 463079, 2010. inhibition, % at 5.6 µM. parental CHO-K1, ATP-induced calcium, Fluo-8 fluorescence. 330,000 tested, 0.63% active;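 active = inhibition above that plate's mean sample inhibition plus 3 SD, cut at about 26% in these data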;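 also: 0% = ATP-challenged DMSO wells and 100% = DMSO wells without ATP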
#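 Material: parental CHO cells / Compound: single nominal dose of 5.6 µM per compound / Signal: Fluo-8 fluorescence / Replicates: singlicate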
# GalR3 antag: GalR3 antagonists in HEK293 cells, primary screen, cell-based, fluorescence readout | HEK293 GalR3-CNG cAMP membrane potential fluorescence; galR3 body fused to GalR1 C-terminus | inhibition, % at 3 µM | 360,000 tested, 0.44% active | AID 651719, 2012;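 active = inhibition above the screen-wide average plus 3 SD, cut at about 13% in these data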;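 also: forskolin and galanin both at EC90 stimulate the cells; cAMP rise reported by CNG channel membrane potential dye signal; 0% = forskolin plus galanin with DMSO and 100% = forskolin alone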
# TAAR1 agonist: human TAAR1 agonists, primary screen, Fluo-8 calcium fluorescence, CHO RD-HGA16 cells. Trace amine-associated receptor 1 (Homo sapiens), Q96RJ0. vehicle wells 0%, saturating PEA agonist 100%. activation, % at 3 µM. 360,000 tested, 0.99% active;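 active = activation above the mean activation of all test compounds in the run plus 3 SD, cut at about 38% in these data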
# Target sequence (Q96RJ0 whole entry, looked up): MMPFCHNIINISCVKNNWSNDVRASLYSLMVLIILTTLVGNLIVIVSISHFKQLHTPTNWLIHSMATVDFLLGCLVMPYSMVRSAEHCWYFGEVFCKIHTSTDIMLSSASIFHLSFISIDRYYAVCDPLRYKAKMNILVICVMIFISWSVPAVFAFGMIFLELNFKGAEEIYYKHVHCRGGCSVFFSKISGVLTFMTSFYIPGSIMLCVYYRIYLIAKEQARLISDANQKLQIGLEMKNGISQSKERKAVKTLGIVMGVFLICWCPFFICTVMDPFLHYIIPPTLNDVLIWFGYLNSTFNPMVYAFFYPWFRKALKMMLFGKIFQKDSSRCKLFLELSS
#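 Repeats: no replicates (n 1) | Material: CHO-derived RD-HGA16 cells with stable Gα16 and human TAAR1 | Technique: Kinetic Fluo-8 calcium fluorescence | Schedule: 17-24 h seeding, 75 min 37 °C dye, 30 min RT | Evaluation: % activation from peak over basal fluorescence ratio, DMSO-to-PEA scaled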
# TAAR1 antag: human TAAR1 antagonists, primary screen, Fluo-8 calcium fluorescence, CHO RD-HGA16 cells | Trace amine-associated receptor 1 (Homo sapiens), Q96RJ0 | antagonist | inhibition, % at 3 µM | 360,000 tested, 1.5% active | AID 624466, 2012;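 active = inhibition above a per-plate cutoff, the mean inhibition of test compounds on that plate plus 3 SD, cut at about 49% in these data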;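 also: 0% = DMSO plus EC80 beta-PEA response and 100% = DMSO alone without agonist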
#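 Test system – hTAAR1-expressing CHO RD-HGA16 cells, Gα16-coupled · Reagent – β-PEA at EC80 concentration, post-compound challenge · Compound dosing – 3 µM, single point · Timing – 140 s kinetic read after compound, 140 s after agonist · Detection – Fluo-8 intracellular calcium dye fluorescence, real-time kinetic reads · Control set – DMSO and EC80 PEA controls · Repeats – n of 1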
# TAAR1 nonsel count: nonselective antagonists in TAAR1 counter-screen cells, counter-screen for hTAAR1 antagonist project, cell-based, fluorescence, calcium. inhibition, % at 3 µM. shares compounds with TAAR1 antag. counterscreen cell line, antagonist mode. 2,400 tested, 77% active; in the data active = inhibition above about 22%;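 also: CHO-Ga16 host cells stimulated with ATP at an EC80 level; 0% = agonist EC80 plus vehicle and 100% = vehicle without agonist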
# TAAR1 ant conf: human TAAR1 antagonists, retest of hits, confirmation, cell-based, fluorescence | TAAR1-expressing cells, fluorescence antagonist read-out | inhibition, % at 3 µM | shares compounds with TAAR1 antag | 2,400 tested, 40% active; in the data active = inhibition above about 49%;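 also: CHO-Ga16 host cells challenged with agonist PEA near its EC80; 0% = agonist at EC80 plus vehicle and 100% = vehicle with no agonist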
# Ga16 ag counter: calcium activation in Ga16-expressing cells, counter-screen for TAAR1 antagonist project, cell-based, fluorescence; shares compounds with TAAR1 antag; agonist counterscreen; activation, % at 3 µM; 2,400 tested, 18% active; AID 651953, 2012; in the data active = activation above about 12%;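 also: 0% = vehicle wells and 100% = saturating stimulus response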
# TAAR1 ag count: TAAR1 activation by candidate antagonists – cell-based, fluorescence, counter-screen for TAAR1 antagonist project; activation, % at 3 µM; shares compounds with TAAR1 antag; 2,400 tested, 2% active; hTAAR1 cell line, agonist mode; in the data active = activation above about 37%;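 also: CHO cells stably expressing TAAR1 with calcium dye readout; 0% = DMSO vehicle and 100% = full agonist response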
# * hit, by the source's call; . = no result given.
SMILES,OX1R antag-1,OX1R antag-2,CHO parental Ca,GalR3 antag,TAAR1 agonist,TAAR1 antag,TAAR1 nonsel count,TAAR1 ant conf,Ga16 ag counter,TAAR1 ag count
CC1C(=O)N(Cc2ccc(F)cc2)c2ccccc2N1C(=O)c1c(F)cccc1F (stereo not drawn),9,15,9,-13,6,25,.,.,.,.
O=C(O)c1ccc(N=N/C(=N\Nc2ccc(C(=O)O)cc2)c2ccccc2)cc1,24,-14,-5,-4,4,16,.,.,.,.
COC(=O)c1cc(NC(=O)c2cccc(F)c2)cc(C(=O)OC)c1,18,-22,-24,-4,-1,-11,.,.,.,.
C[C@@H]1CN([C@H](C)CO)C(=O)c2cc(NC(=O)Nc3ccc(C(F)(F)F)cc3)ccc2O[C@H]1CN(C)Cc1ccc(Cl)c(Cl)c1,0,-37,-13,-6,2,-21,.,.,.,.
NC(=O)c1ccsc1NC(=O)CN1CCN(S(=O)(=O)c2ccccc2C(F)(F)F)CC1,.,.,.,-5,20,89*,30*,65*,20*,34
Cc1ccc(C)c2[nH]c(=O)c(CCNC(=O)c3cc4ccccc4o3)cc12,18,-30,-22,3,6,49*,24*,25,7,3
O=C1CCCN1CCCNS(=O)(=O)c1ccc(Br)s1,10,-2,-12,-4,-1,1,.,.,.,.
O=C(COC(=O)c1ccc([N+](=O)[O-])o1)NCc1ccccc1,26,5,-12,-7,2,-7,.,.,.,.
COc1ccccc1Nc1nc(N)nc(CN2CCOCC2)n1,8,-1,-7,-2,3,0,.,.,.,.
Cc1cc(C)n(-c2ccc(C(=O)OCC(=O)NC(c3ccccc3)c3ccccc3)cc2)n1,11,-19,4,-7,13,66*,27*,52*,7,19
Cc1cccc(-c2cc(C(=O)Nc3cccnc3)c3ccccc3n2)c1,16,-43,-30,11,1,58*,17,28,5,3
CC(C)(C)OC(=O)NCCCC[C@H](NC(=O)c1[nH]cnc1C(=O)Nc1ccc(CNC(=O)OC(C)(C)C)cc1)C(=O)OC(C)(C)C,25,-41,-32,-6,13,65*,28*,49*,8,7
COc1ccc(NC(=O)N2CCN(c3nc(-c4cccc(OC)c4)cs3)CC2)cc1,10,0,3,-7,10,64*,38*,59*,8,1
COC(=O)c1sc(N)c(C(=O)OC)c1COC(=O)CNS(=O)(=O)c1cccc(C#N)c1,19,-21,-9,-2,3,-9,.,.,.,.
COc1ccc(C2/C(=C(/O)c3ccc(F)cc3)C(=O)C(=O)N2c2ccccn2)cc1OC (stereo not drawn),-8,-18,2,-8,0,10,.,.,.,.
COc1cccc(CNn2c(-c3cccc(C)c3)nc3ccccc3c2=O)c1O,15,-20,-20,6,4,54*,13,39,7,5

# Bioassay records: PubChem, The Scripps Research Institute Molecular Screening Center
